Blank lines part the entries; values can stand above or below the compound they belong to.
Key:
[1] = target: Serotonin 2 (5-HT2) receptor (Rattus norvegicus, UniProt P30994+P08909+P14842); assay: In vitro binding affinity on 5-hydroxytryptamine 2 receptor is inhibition of binding of [125I]- I-LSD to P11 cells
In short: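 Competition binding on membranes from P11 cells (pituitary tumor 7315A line, 5-HT2 without D2 or other serotonin subtypes); 0.4–0.5 nM [125I]I-LSD in 50 mM Tris-HCl pH 7.4; 1 μM ketanserin defines nonspecific; 37 °C, 60 min; filtration, gamma counting. IC50 from curve fitting, Ki by Cheng–Prusoff.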

[2] = target: T1, Adrenergic receptor alpha-2 (Rattus norvegicus, UniProt P22086+P19328+P22909); assay: In vitro binding affinity on alpha-2 receptor is inhibition of binding of [3H]- rauwolscine to rat cortex
T1 sequence (P22086 whole entry): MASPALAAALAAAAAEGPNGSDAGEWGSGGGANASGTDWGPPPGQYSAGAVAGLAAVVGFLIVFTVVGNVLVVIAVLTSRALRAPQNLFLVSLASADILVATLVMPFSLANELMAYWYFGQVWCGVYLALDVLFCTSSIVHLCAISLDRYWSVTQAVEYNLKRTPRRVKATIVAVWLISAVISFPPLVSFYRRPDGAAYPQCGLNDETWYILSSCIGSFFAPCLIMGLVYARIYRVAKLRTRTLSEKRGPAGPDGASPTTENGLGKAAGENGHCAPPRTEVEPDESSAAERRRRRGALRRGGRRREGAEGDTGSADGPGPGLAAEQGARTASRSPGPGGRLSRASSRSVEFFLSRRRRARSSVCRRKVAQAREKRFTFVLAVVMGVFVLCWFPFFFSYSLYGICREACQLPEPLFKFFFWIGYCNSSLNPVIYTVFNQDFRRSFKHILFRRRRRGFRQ
T1 sequence (P19328 whole entry): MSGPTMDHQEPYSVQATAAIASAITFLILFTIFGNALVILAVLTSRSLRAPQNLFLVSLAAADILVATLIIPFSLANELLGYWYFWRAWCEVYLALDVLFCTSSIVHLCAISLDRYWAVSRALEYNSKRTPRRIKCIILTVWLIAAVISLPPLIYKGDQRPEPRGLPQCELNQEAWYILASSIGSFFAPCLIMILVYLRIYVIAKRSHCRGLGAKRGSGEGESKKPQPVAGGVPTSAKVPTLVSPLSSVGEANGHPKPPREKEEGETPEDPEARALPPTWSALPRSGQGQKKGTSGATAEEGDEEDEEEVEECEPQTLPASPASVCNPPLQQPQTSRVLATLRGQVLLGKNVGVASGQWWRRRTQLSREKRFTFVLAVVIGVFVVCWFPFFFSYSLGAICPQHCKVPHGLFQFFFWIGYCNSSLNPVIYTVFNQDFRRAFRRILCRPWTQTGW
T1 sequence (P22909 whole entry): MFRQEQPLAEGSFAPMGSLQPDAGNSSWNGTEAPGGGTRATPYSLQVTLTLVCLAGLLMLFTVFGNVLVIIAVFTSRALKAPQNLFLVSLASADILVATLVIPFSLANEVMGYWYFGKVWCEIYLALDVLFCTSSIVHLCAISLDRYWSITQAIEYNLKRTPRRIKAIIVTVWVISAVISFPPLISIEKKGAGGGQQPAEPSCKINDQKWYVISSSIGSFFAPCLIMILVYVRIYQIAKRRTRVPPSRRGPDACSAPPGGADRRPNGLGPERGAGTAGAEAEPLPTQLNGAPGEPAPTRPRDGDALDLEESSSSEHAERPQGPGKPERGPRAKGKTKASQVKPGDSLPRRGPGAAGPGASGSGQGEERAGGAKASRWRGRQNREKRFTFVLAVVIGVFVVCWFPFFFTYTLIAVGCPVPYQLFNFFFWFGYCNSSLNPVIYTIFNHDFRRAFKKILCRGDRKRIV
In short: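 Rat cerebral cortex membranes, 2 nM [3H]rauwolscine in 20 mM HEPES pH 7.4, run in triplicate; nonspecific with 10 μM phentolamine; 20 °C, 30 min; glass fiber filtration, liquid scintillation counting. IC50 by curve fitting, converted to Ki via Cheng–Prusoff.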

Rattus norvegicus [3] = assay: In vivo blood concentration of [18F]-labeled compound by rat brain at 30 min; format: functional, organism-based
In short: (§1)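 Sprague–Dawley rats (200–300 g) under ketamine/xylazine anesthesia given 0.5–1.0 mL of 0.9% saline containing 18F-labeled ligand (20–150 μCi) i.v. via femoral vein. Killed by decapitation at set times (5 min to 5 h). A blood sample was taken and gamma-counted, expressed as % ID/g of blood. Mean ± SEM, n = 4-8.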

Rattus norvegicus [4] = assay: In vivo blood concentration of [18F]-labeled compound by rat brain at 3h; format: functional, organism-based; in short: as §1
Rattus norvegicus [5] = assay: In vivo blood concentration of [18F]-labeled compound by rat brain at 4 hr; format: functional, organism-based; in short: as §1
Rattus norvegicus [6] = assay: In vivo blood concentration of [18F]-labeled compound by rat brain at 5 min; format: functional, organism-based; in short: as §1
Rattus norvegicus [7] = assay: In vivo blood concentration of [18F]-labeled compound by rat brain at 5 hr; format: functional, organism-based; in short: as §1
Rattus norvegicus [8] = assay: In vivo blood concentration of [18F]-labeled compound by rat brain at 1 hr; format: functional, organism-based; in short: as §1
Rattus norvegicus [9] = assay: In vivo blood concentration of [18F]-labeled compound by rat brain at 2 hr; format: functional, organism-based; in short: as §1
Rattus norvegicus [10] = assay: In vivo brain uptake of [18F]-labeled compound by rat brain at 1 hr; format: functional, organism-based
In short: (§2)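 Sprague–Dawley rats (200–300 g), anesthetized with ketamine/xylazine, received 18F-labeled ligand (20–150 μCi) in 0.5–1.0 mL 0.9% saline i.v. (femoral vein). Decapitated at set intervals from 5 min to 5 h. Whole brain removed, weighed and gamma-counted, expressed as % ID/brain and % ID/g brain. Mean ± SEM, n = 4-8.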

Rattus norvegicus [11] = assay: In vivo brain uptake of [18F]-labeled compound by rat brain at 2 hr; format: functional, organism-based; in short: as §2
Rattus norvegicus [12] = assay: In vivo brain uptake of [18F]-labeled compound by rat brain at 30 min; format: functional, organism-based; in short: as §2
Rattus norvegicus [13] = assay: In vivo brain uptake of [18F]-labeled compound by rat brain at 3h; format: functional, organism-based; in short: as §2
Rattus norvegicus [14] = assay: In vivo brain uptake of [18F]-labeled compound by rat brain at 4 hr; format: functional, organism-based; in short: as §2
Rattus norvegicus [15] = assay: In vivo brain uptake of [18F]-labeled compound by rat brain at 5 min; format: functional, organism-based; in short: as §2
Rattus norvegicus [16] = assay: In vivo brain uptake of [18F]-labeled compound by rat brain at 5 hr; format: functional, organism-based; in short: as §2
D(2) dopamine receptor = D(2) dopamine receptor (Rattus norvegicus, UniProt P61169); assay: Inhibition of [125I]- NCQ 298 binding to D2 receptor of rat striatal tissue; format: tissue-based, Striatum
[17] = Partition coefficient (logP); format: physicochemical; details: C-18 reversed-phase HPLC
In short: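 Lipophilicity measured as log P by the C-18 reversed-phase HPLC method of Kraak et al.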

[18] = target: D(3) dopamine receptor (Rattus norvegicus); assay: In vitro binding affinity on D3 receptor is inhibition of binding of [125I]- NCQ 298 to Sf9 cells infected with recombinant baculovirus

D(2) dopamine receptor, sequence (P61169 whole entry): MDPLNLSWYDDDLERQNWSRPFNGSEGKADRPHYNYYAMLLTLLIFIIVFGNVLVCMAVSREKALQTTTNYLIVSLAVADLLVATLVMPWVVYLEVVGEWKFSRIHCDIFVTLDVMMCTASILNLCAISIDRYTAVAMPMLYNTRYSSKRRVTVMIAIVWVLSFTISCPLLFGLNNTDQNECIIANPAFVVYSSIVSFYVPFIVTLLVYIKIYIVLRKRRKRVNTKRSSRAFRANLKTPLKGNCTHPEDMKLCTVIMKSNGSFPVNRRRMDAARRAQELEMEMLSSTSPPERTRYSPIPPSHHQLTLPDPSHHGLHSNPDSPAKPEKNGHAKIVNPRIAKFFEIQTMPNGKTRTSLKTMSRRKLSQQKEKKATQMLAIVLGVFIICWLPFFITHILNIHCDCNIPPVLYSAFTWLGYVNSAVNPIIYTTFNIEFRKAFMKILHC

Ki [1]: 283 nM
Ki [2]: 1300 nM
SMILES: COc1cc(N)c(Cl)cc1C(=O)NC1CCN(Cc2ccc(F)cc2)CC1

Ki [1]: 94 nM
Ki [2]: 3000 nM
SMILES: COc1cc(Br)cc(C(=O)NC2CCN(Cc3ccc(F)cc3)CC2)c1OC
ID/g (Rattus norvegicus [3]): 0.036%
ID/g (Rattus norvegicus [4]): 0.013%
ID/g (Rattus norvegicus [5]): 0.012%
ID/g (Rattus norvegicus [6]): 0.088%
ID/g (Rattus norvegicus [7]): 0.012%
ID/g (Rattus norvegicus [8]): 0.025%
ID/g (Rattus norvegicus [9]): 0.016%
ID/brain (Rattus norvegicus [10]): 0.36%
ID/g (Rattus norvegicus [10]): 0.2%
ID/brain (Rattus norvegicus [11]): 0.27%
ID/g (Rattus norvegicus [11]): 0.14%
ID/brain (Rattus norvegicus [12]): 0.55%
ID/g (Rattus norvegicus [12]): 0.32%
ID/brain (Rattus norvegicus [13]): 0.2%
ID/g (Rattus norvegicus [13]): 0.1%
ID/brain (Rattus norvegicus [14]): 0.21%
ID/g (Rattus norvegicus [14]): 0.12%
ID/brain (Rattus norvegicus [15]): 1.12%
ID/g (Rattus norvegicus [15]): 0.58%
ID/brain (Rattus norvegicus [16]): 0.2%
ID/g (Rattus norvegicus [16]): 0.12%

Ki (D(2) dopamine receptor): 0.033 nM
SMILES: COc1cc(Br)cc(C(=O)NC2CC3CCCC(C2)N3Cc2ccccc2)c1OC (stereo not drawn)

Ki [1]: 89 nM
Ki [2]: 600 nM
SMILES: COc1cc(N)c(Cl)cc1C(=O)NC1CCN(Cc2ccccc2)CC1 [CLEBOPRIDE]

Ki (D(2) dopamine receptor): 0.63 nM
SMILES: COc1cccc(C(=O)NC2CCN(Cc3ccccc3)CC2)c1OC

Ki [1]: 84 nM
logP [17]: 2.86
Ki [2]: 1300 nM
SMILES: COc1cccc(C(=O)NC2CC3CCCC(C2)N3Cc2ccc(F)cc2)c1OC (stereo not drawn)
ID/g (Rattus norvegicus [3]): 0.089%
ID/g (Rattus norvegicus [4]): 0.019%
ID/g (Rattus norvegicus [5]): 0.013%
ID/g (Rattus norvegicus [6]): 0.156%
ID/g (Rattus norvegicus [7]): 0.005%
ID/g (Rattus norvegicus [8]): 0.044%
ID/g (Rattus norvegicus [9]): 0.024%
ID/brain (Rattus norvegicus [10]): 0.31%
ID/g (Rattus norvegicus [10]): 0.23%
ID/brain (Rattus norvegicus [11]): 0.44%
ID/g (Rattus norvegicus [11]): 0.27%
ID/brain (Rattus norvegicus [12]): 0.35%
ID/g (Rattus norvegicus [12]): 0.2%
ID/brain (Rattus norvegicus [13]): 0.37%
ID/g (Rattus norvegicus [13]): 0.23%
ID/brain (Rattus norvegicus [14]): 0.36%
ID/g (Rattus norvegicus [14]): 0.22%
ID/brain (Rattus norvegicus [15]): 0.64%
ID/g (Rattus norvegicus [15]): 0.39%
ID/brain (Rattus norvegicus [16]): 0.23%
ID/g (Rattus norvegicus [16]): 0.14%

Ki [1]: 1840 nM
logP [17]: 2.83
Ki (D(2) dopamine receptor): 0.38 nM
Ki [2]: 3000 nM
Ki [18]: 5.91 nM
SMILES: COc1cccc(C(=O)NC2CCN(Cc3ccc(F)cc3)CC2)c1OC
ID/g (Rattus norvegicus [3]): 0.066%
ID/g (Rattus norvegicus [4]): 0.017%
ID/g (Rattus norvegicus [5]): 0.01%
ID/g (Rattus norvegicus [6]): 0.155%
ID/g (Rattus norvegicus [7]): 0.012%
ID/g (Rattus norvegicus [8]): 0.043%
ID/g (Rattus norvegicus [9]): 0.029%
ID/brain (Rattus norvegicus [10]): 0.57%
ID/g (Rattus norvegicus [10]): 0.36%
ID/brain (Rattus norvegicus [11]): 0.5%
ID/g (Rattus norvegicus [11]): 0.33%
ID/brain (Rattus norvegicus [12]): 0.61%
ID/g (Rattus norvegicus [12]): 0.39%
ID/brain (Rattus norvegicus [13]): 0.38%
ID/g (Rattus norvegicus [13]): 0.25%
ID/brain (Rattus norvegicus [14]): 0.17%
ID/g (Rattus norvegicus [14]): 0.11%
ID/brain (Rattus norvegicus [15]): 1.28%
ID/g (Rattus norvegicus [15]): 0.81%
ID/brain (Rattus norvegicus [16]): 0.19%
ID/g (Rattus norvegicus [16]): 0.12%

SMILES: COc1cc(N)c(Cl)cc1C(=O)N[C@@H]1C[C@H]2CCC[C@@H](C1)N2Cc1ccc(F)cc1
Ki [1]: 2200 nM
Ki (D(2) dopamine receptor): > 10 nM

SMILES: COc1cc(N)c(Cl)cc1C(=O)NC1CC2CCCC(C1)N2Cc1ccccc1 (stereo not drawn)
Ki (D(2) dopamine receptor): 0.036 nM

SMILES: COc1cccc(C(=O)NC2CC3CCCC(C2)N3Cc2ccccc2)c1OC (stereo not drawn)
Ki (D(2) dopamine receptor): 0.038 nM

Ki [18]: 0.16 nM
SMILES: CCN1CCC[C@H]1CNC(=O)c1c(O)c(I)cc(OC)c1OC [IOXIPRIDE]

Ki (D(2) dopamine receptor): 0.31 nM
SMILES: COc1cc(Br)cc(C(=O)NC2CCN(Cc3ccccc3)CC2)c1OC

Ki [1]: 3.1 nM
Ki (D(2) dopamine receptor): 0.02 nM
Ki [2]: 1900 nM
SMILES: COc1cc(Br)cc(C(=O)NC2CC3CCCC(C2)N3Cc2ccc(F)cc2)c1OC (stereo not drawn)

— ChEMBL document CHEMBL1126910, “18F-labeled benzamides for studying the dopamine D2 receptor with positron emission tomography” (J Med Chem, 1993)
